High-throughput results (PubChem BioAssay)
KSHV LANA nucl: inhibitors of KSHV LANA binding to nucleosomes; FITC-LANA1-23 / chicken nucleosome fluorescence polarization; active compounds read low; z-score (test concentration not listed); 51,000 compounds, 0.3% hits;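 active = both repeat wells score below -2 in polarization z-score versus plate sample wells, excluding overly bright wells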
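Assay system: purified chicken nucleosomes with FITC-labelled LANA N-terminal peptide (1-23) / Probe or stimulus: 50 nM FITC-LANA1-23 probe / Compound dosing: pin-transferred compound, 100 nL / Times: compound with peptide–nucleosome mix 10–45 min at room temperature / Technique: fluorescence polarization, 480 nm excitation, 535 nm parallel and perpendicular emission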
BasE inh: BasE siderophore biosynthesis inhibition. purified BasE, fluorescence polarization binding displacement. inhibition, % (concentration not given with the values). 84,000 compounds, 0.1% hits. AID 485350; in the data active = inhibition above about 25%, passing the limit was not always enough
Hits are given with their value; n = inactive; x = no result given; ! = not confirmed by another sample. This is one part of a sample in which hits are shown more often than they occur.

SMILES | KSHV LANA nucl | BasE inh
COc1ccc(C2CC(=O)N3C(=C2C#N)SCC3(O)c2ccccc2)cc1 (stereo unspecified) | n | n
Cc1c(NC(=O)C23CC4CC(C)(CC(C)(C4)C2)C3)c(=O)n(-c2ccccc2)n1C | n | n
O=C(Cn1ncc(Cl)c(Cl)c1=O)N1CCCCCC1 | x | n
N#C/C(=C\c1ccc(-c2ccccc2)o1)c1ccccc1 | n | n
O=C(Cc1ccccc1)OCc1nnc(-c2ccccc2)o1 | n | n
CCC1CCCCN1C(=O)CSc1cccc[n+]1[O-] (stereo unspecified) | x | n
Cn1nc(-c2ccccc2)ccc1=O | n | n
O=C1/C(=C\C=C\c2ccco2)SC(=S)N1NS(=O)(=O)c1ccccc1 | n | 40
Cc1noc(C)c1CC(=O)N1CCN(S(=O)(=O)c2ccc3c(c2)OCCCO3)CC1 | x | n
O=C(Nc1ccc(N2CCOCC2)cc1)Nc1ccc2nc(-c3ccco3)c(-c3ccco3)nc2c1 | n | n
O=C1c2ccccc2-c2n[nH]c3cccc1c23 | -2! | n
C=CCN1C(=O)NC(=O)/C(=C\c2cn(Cc3ccccc3)c3ccccc23)C1=O | x | n
COc1ccc(/C=C/C(=O)OC2CCOC2=O)cc1OC (stereo unspecified) | x | n
Cc1ccnc(SCC(=O)N2CCc3ccccc3C2)n1 | x | 40
O=C(NCCCO)Nc1ccc2nc(-c3ccco3)c(-c3ccco3)nc2c1 | -3 | n
